ChEMBL document CHEMBL4387704, “Design, synthesis and biological evaluation of novel isoindolinone derivatives as potent histone deacetylase inhibitors” (Eur J Med Chem, 2019)

Key:
T47D = test: Growth inhibition of human T47D cells assessed as cell growth inhibition at 10 uM incubated for 48 hrs by sulforhodamine B assay; format: functional; conditions: read-out: GI
MDA-MB-468 = test: Growth inhibition of human MDA-MB-468 cells assessed as cell growth inhibition at 10 uM incubated for 48 hrs by sulforhodamine B assay; format: functional; conditions: MDA-MB-468, 48 h, read-out: GI
K562 = test: Potency index, ratio of IC50 of chidamide to IC50 of test compound against human K562 cells; format: functional
A498 = test: Growth inhibition of human A498 cells assessed as cell growth inhibition at 10 uM incubated for 48 hrs by sulforhodamine B assay; format: functional; conditions: A498, 48 h, read-out: GI
Histone deacetylase 1 = Histone deacetylase 1 (Homo sapiens, UniProt Q13547); test: Inhibition of HDAC1 (unknown origin) using Fluor de Lys substrate by fluorescence assay relative to control; conditions: read-out: IC50
Chain of Histone deacetylase 1 (Q13547 whole entry): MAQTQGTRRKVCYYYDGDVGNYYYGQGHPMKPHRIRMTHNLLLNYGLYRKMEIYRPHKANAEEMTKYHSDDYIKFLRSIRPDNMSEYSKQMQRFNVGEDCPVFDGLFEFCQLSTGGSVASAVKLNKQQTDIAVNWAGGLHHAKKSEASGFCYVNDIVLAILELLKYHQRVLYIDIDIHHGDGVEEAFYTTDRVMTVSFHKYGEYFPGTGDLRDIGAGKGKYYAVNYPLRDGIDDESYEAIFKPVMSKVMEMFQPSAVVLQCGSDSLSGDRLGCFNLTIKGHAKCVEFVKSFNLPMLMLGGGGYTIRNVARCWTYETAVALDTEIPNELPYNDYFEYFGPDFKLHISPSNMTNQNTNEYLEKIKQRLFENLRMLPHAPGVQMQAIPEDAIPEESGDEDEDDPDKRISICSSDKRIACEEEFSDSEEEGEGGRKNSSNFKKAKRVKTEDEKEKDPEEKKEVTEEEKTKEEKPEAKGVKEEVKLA

[1] = Clearance in Sprague-Dawley rat at 1 mg/kg, iv by LC-MS/MS analysis; format: ADME, organism-based; conditions: in vivo
How it was run: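 Male SD rats, 199-214 g, three per route. Single iv dose of 1 mg/kg or oral dose of 10 mg/kg. About 200 μL blood drawn from the jugular vein into heparinized tubes at set times, then spun to plasma. 30 μL plasma precipitated with CH3CN containing verapamil and glibenclamide as internal standards. Plasma drug level measured by LC-MS/MS.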

HCT-116 [2] = test: Growth inhibition of human HCT116 cells assessed as cell growth inhibition at 10 uM incubated for 48 hrs by sulforhodamine B assay; format: functional; conditions: HCT-116, 48 h, read-out: GI
HCT-116 [3] = test: Potency index, ratio of IC50 of chidamide to IC50 of test compound against human HCT116 cells; format: functional
UACC-62 = test: Growth inhibition of human UACC62 cells assessed as cell growth inhibition at 10 uM incubated for 48 hrs by sulforhodamine B assay; format: functional; conditions: UACC-62, 48 h, read-out: GI

Nc1cc(F)ccc1NC(=O)c1ccc(CNC(=O)/C=C2\NC(=O)c3ccccc32)cc1
inhibition of growth at 10 µM (T47D): 58.2% | inhibition of growth at 10 µM (MDA-MB-468): 9.71% | Ratio IC50 (K562): 4 | inhibition of growth at 10 µM (A498): 47.1% | IC50 (Histone deacetylase 1): 0.0651 µM | clearance [1]: 21.3 mL/min/kg | inhibition of growth at 10 µM (HCT-116 [2]): 73.3% | Ratio IC50 (HCT-116 [3]): 2.5 | inhibition of growth at 10 µM (UACC-62): 57.8%
